Source: paper PMC9880397 (Heliyon, 2023)

Tests used:
Type in all cases: cell-based
[1] = system: MCF-7 human breast cancer cells; test: SRB cytotoxicity assay, MCF-7 cells; details: for IC50: MCF7, 48 h, read-out: IC50 against MCF-7 cells
Procedure, shortened: (§1)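 Cells from ATCC, seeded at about […] in fresh medium at 37 ᵒC and <5% CO2. After 24 h, a DMSO series of test compound (up to 100 μg/mL) was added, then incubated 48 h. Read-out was A570, with DMSO control set as 100% viability.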

[2] = system: A-549 (Lung) human cancer cells; test: SRB cytotoxicity assay, A-549 cells; details: A549, read-out: % Viability of cancer cells A-549
Procedure, shortened: as §1

[3] = system: HEPG-2 (Liver) human cancer cells; test: SRB cytotoxicity assay, HEPG-2 cells
Procedure, shortened: as §1

[4] = system: HCT-116 (Colon) human cancer cells; test: SRB cytotoxicity assay, HCT-116 cells; details: HCT-116, read-out: % Viability of cancer cells HCT-116
Procedure, shortened: as §1

[5] = MCF7, read-out: % Viability of cancer cells MCF-7
[6] = HepG2, read-out: % Viability of cancer cells HEPG-2

## COc1cccc2c1C(=O)c1c(O)c3c(c(O)c1C2=O)C[C@@](O)(C(=O)CO)C[C@@H]3O[C@H]1C[C@H](N)[C@H](O)[C@H](C)O1 [Doxorubicin, doxorubicin, reference compound]
[1]
  IC50: 9.66 µM

## O=[N+]([O-])c1ccc(NC(=S)NN=Cc2ccccn2)cc1 [HL^1, 4-(4-Nitrophenyl)-1-((pyridin-2-yl)methylene)thiosemicarbazide]
[1]
  IC50: 52.4 µM
[1]; [5]
  viability at 41.5 µM: 60%
  viability at 83 µM: 26.4%
  viability at 124.5 µM: 23.2%
  viability at 166 µM: 9.6%
[2]
  viability at 41.5 µM: 71.9%
  viability at 83 µM: 70.7%
  viability at 124.5 µM: 69.6%
  viability at 166 µM: 64.1%
[3]; HepG2, 48 h, read-out: IC50 against HEPG-2 cells
  IC50: 80 µM
[3]; [6]
  viability at 41.5 µM: 76%
  viability at 83 µM: 48%
  viability at 124.5 µM: 39.2%
  viability at 166 µM: 33.2%
[4]
  viability at 41.5 µM: 80%
  viability at 83 µM: 76%
  viability at 124.5 µM: 63.6%
  viability at 166 µM: 60.4%

## COc1ccc(OC)c(NC(=S)NN=Cc2ccccn2)c1 [HL^2, 4-(2,5-Dimethoxyphenyl)-1-((pyridin-2-yl)methylene)thiosemicarbazide]
[1]
  IC50: 145 µM
